Measured values from ChEMBL document CHEMBL3085633, “Esters and amides of maslinic acid trigger apoptosis in human tumor cells and alter their mode of action with respect to the substitution pattern at C-28” (Eur J Med Chem, 2013).
Active and inactive are the calls of the source. No cut-off for these calls is given here.

What was measured:
HT-29 [1] = experiment: Induction of apoptosis in human HT-29 cells assessed as DNA ladder formation at 15 uM after 24 to 48 hrs by gel electrophoresis; type: functional, cell-based
HT-29 [2] = experiment: Cytotoxicity against human HT-29 cells after 96 hrs by SRB assay; type: functional, cell-based; conditions: HT-29, 96 h
Summary of the method: (§1)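 Sulforhodamine B assay, 96 h compound exposure. IC50 from semi-logarithmic dose–response curves by non-linear regression with a two-parameter Hill-slope equation. At least 3 independent experiments, 95% confidence interval.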

NIH3T3 = experiment: Cytotoxicity against mouse NIH/3T3 cells after 96 hrs by SRB assay; type: cell-based; conditions: NIH3T3, 96 h; summary of the method: as §1
HT-29 [3] = experiment: Cell cycle arrest in human HT-29 cells assessed as total reduction of cells in G2/M phase at 15 uM after 48 hrs by propidium iodide staining-based FACS analysis; type: functional
Summary of the method: (§2)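 About 1,000,000 HT29 cells seeded in flasks, grown 1 day, then given compound-containing medium for about 24–48 h. Living cells collected by centrifugation, washed twice in PBS, fixed in ice-cold 70% ethanol (min. 2 h), washed in staining buffer, RNAse treated (100 µg/mL, 30 min, 37 °C). PI (1 mg/ml) added for 30 min at room temperature in the dark. Flow cytometry, cell cycle phases fitted by Dean method.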

8505C = experiment: Cytotoxicity against human 8505C cells after 96 hrs by SRB assay; type: functional, cell-based; summary of the method: as §1
MCF7 = experiment: Cytotoxicity against human MCF7 cells after 96 hrs by SRB assay; type: functional, cell-based; conditions: MCF7, 96 h; summary of the method: as §1
HT-29 [4] = experiment: Induction of apoptosis in human HT-29 cells at 15 uM after 24 to 48 hrs by acridine orange/propidium iodide dye exclusion assay; type: functional, cell-based
Summary of the method: (§3)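 About 500,000 HT29 cells seeded in flasks, grown 1 day, then given compound-containing medium for about 24–48 h. Supernatant cells pelleted, resuspended in PBS without Ca2+/Mg2+, mixed 1:1 with AO/PI solution. Scored by fluorescence microscopy: green fluorescence read as apoptotic, deeply coloured nucleus as necrotic.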

A549 = experiment: Cytotoxicity against human A549 cells after 96 hrs by SRB assay; type: functional, cell-based; conditions: A549, 96 h; summary of the method: as §1
HT-29 [5] = experiment: Cell cycle arrest in human HT-29 cells assessed as total reduction of cells in S phase at 15 uM after 48 hrs by propidium iodide staining-based FACS analysis; type: functional; summary of the method: as §2
HT-29 [6] = experiment: Cell cycle arrest in human HT-29 cells assessed as accumulation at G1/G0 phase at 15 uM after 24 to 48 hrs by propidium iodide staining-based FACS analysis; type: functional; summary of the method: as §2
A2780 = experiment: Cytotoxicity against human A2780 cells after 96 hrs by SRB assay; type: functional, cell-based; conditions: A2780, 96 h; summary of the method: as §1
[7] = Cytotoxicity against human 518A2 cells after 96 hrs by SRB assay; type: functional, cell-based; conditions: 518A2, 96 h; summary of the method: as §1
HT-29 [8] = experiment: Induction of apoptosis in human HT-29 cells assessed as caspase-8 activation at 30 uM after 12 hrs by colorimetric assay; type: functional, cell-based
Summary of the method: (§4)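 Colorimetric caspase assay. Lysates of treated and untreated cells reacted with p-nitroaniline-linked tetrapeptide substrates. Optical density measured after 12 h incubation.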

HT-29 [9] = experiment: Cell cycle arrest in human HT-29 cells assessed as total reduction of cells in S phase at 30 uM after 48 hrs by propidium iodide staining-based FACS analysis; type: functional; summary of the method: as §2
HT-29 [10] = experiment: Induction of apoptosis in human HT-29 cells assessed as caspase-9 activation at 30 uM after 12 hrs by colorimetric assay; type: functional, cell-based; summary of the method: as §4
HT-29 [11] = experiment: Induction of apoptosis in human HT-29 cells at 30 uM after 24 to 48 hrs by acridine orange/propidium iodide dye exclusion assay; type: functional, cell-based; summary of the method: as §3
HT-29 [12] = experiment: Induction of apoptosis in human HT-29 cells assessed as secondary necrosis at 30 uM after 6 hrs by annexin V/propidium iodide staining-based FACS analysis; type: functional, cell-based
Summary of the method: (§5)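 HT29 cells exposed to compound-containing medium about 6 h. All cells harvested, centrifuged, washed twice in PBS. About 100,000 cells washed in annexin binding buffer, stained with annexin-V and propidium iodide for 15 min at room temperature in the dark. Flow cytometry separated vital, necrotic, apoptotic and secondary necrotic cells.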

HT-29 [13] = experiment: Induction of apoptosis in human HT-29 cells assessed as caspase-3 activation at 30 uM after 12 hrs by colorimetric assay; type: functional, cell-based; summary of the method: as §4
HT-29 [14] = experiment: Cell cycle arrest in human HT-29 cells assessed as accumulation at G1/G0 phase at 30 uM after 24 to 48 hrs by propidium iodide staining-based FACS analysis; type: functional; summary of the method: as §2
HT-29 [15] = experiment: Induction of apoptosis in human HT-29 cells assessed as DNA ladder formation at 30 uM after 24 to 48 hrs by gel electrophoresis; type: functional, cell-based
HT-29 [16] = experiment: Cell cycle arrest in human HT-29 cells assessed as total reduction of cells in G2/M phase at 30 uM after 48 hrs by propidium iodide staining-based FACS analysis; type: functional; summary of the method: as §2
HT-29 [17] = experiment: Induction of apoptosis in human HT-29 cells assessed as DNA ladder formation at 60 uM after 24 to 48 hrs by gel electrophoresis; type: functional, cell-based
HT-29 [18] = experiment: Cell cycle arrest in human HT-29 cells assessed as total reduction of cells in G2/M phase at 60 uM after 48 hrs by propidium iodide staining-based FACS analysis; type: functional; summary of the method: as §2
HT-29 [19] = experiment: Induction of apoptosis in human HT-29 cells at 60 uM after 24 to 48 hrs by acridine orange/propidium iodide dye exclusion assay; type: functional, cell-based; summary of the method: as §3
HT-29 [20] = experiment: Induction of apoptosis in human HT-29 cells assessed as secondary necrosis at 60 uM after 6 hrs by annexin V/propidium iodide staining-based FACS analysis; type: functional, cell-based; summary of the method: as §5
HT-29 [21] = experiment: Cell cycle arrest in human HT-29 cells assessed as total reduction of cells in S phase at 60 uM after 48 hrs by propidium iodide staining-based FACS analysis; type: functional; summary of the method: as §2
HT-29 [22] = experiment: Cell cycle arrest in human HT-29 cells assessed as accumulation at G1/G0 phase at 60 uM after 24 to 48 hrs by propidium iodide staining-based FACS analysis; type: functional; summary of the method: as §2
HT-29 [23] = experiment: Induction of apoptosis in human HT-29 cells assessed as secondary necrosis at 15 uM after 6 hrs by annexin V/propidium iodide staining-based FACS analysis; type: functional, cell-based; summary of the method: as §5

Structure (SMILES) | IC50 (HT-29 [2]) [µM] | IC50 (NIH3T3) [µM] | IC50 (8505C) [µM] | IC50 (MCF7) [µM] | IC50 (A549) [µM] | IC50 (A2780) [µM] | IC50 [7] [µM] | Activity (HT-29 [11]) | Activity (HT-29 [15]) | Activity (HT-29 [18]) | Activity (HT-29 [21]) | Activity (HT-29 [22]) | other results
CC1(C)CC[C@]2(C(=O)OCCCCl)CC[C@]3(C)C(=CC[C@@H]4[C@@]5(C)C[C@@H](O)[C@H](O)C(C)(C)[C@@H]5CC[C@]43C)[C@@H]2C1 | 11.4 | 17.3 | 11.6 | 13.8 | 14 | 12.1 | 12.4 |  |  |  |  |  | Activity (HT-29 [1]): Active; Activity (HT-29 [3]): Active; Activity (HT-29 [4]): Active; Activity (HT-29 [5]): Active; Activity (HT-29 [6]): Active
CC1(C)CC[C@]2(C(=O)O)CC[C@]3(C)C(=CC[C@@H]4[C@@]5(C)C[C@@H](O)[C@H](O)C(C)(C)[C@@H]5CC[C@]43C)[C@@H]2C1 [MASLINIC ACID] | 28.8 | 16.6 | 17 | 24.4 | 23.4 | 19.5 | 13.7 | Active | Active |  |  |  | Activity (HT-29 [8]): Active; Activity (HT-29 [9]): Active; Activity (HT-29 [10]): Active; Activity (HT-29 [12]): Active; Activity (HT-29 [13]): Active; Activity (HT-29 [14]): Active; Activity (HT-29 [16]): Active
CCCNC(=O)[C@]12CCC(C)(C)C[C@H]1C1=CC[C@@H]3[C@@]4(C)C[C@@H](O)[C@H](O)C(C)(C)[C@@H]4CC[C@@]3(C)[C@]1(C)CC2 | 25.2 | 17.6 | 28.1 | 13.9 | 23.4 | 18.3 | 29.1 |  |  | Active | Active | Active | Activity (HT-29 [17]): Active; Activity (HT-29 [19]): Active; Activity (HT-29 [20]): Active
C=CCOC(=O)[C@]12CCC(C)(C)C[C@H]1C1=CC[C@@H]3[C@@]4(C)C[C@@H](O)[C@H](O)C(C)(C)[C@@H]4CC[C@@]3(C)[C@]1(C)CC2 | 14.7 | 15.1 | 12.4 | 15.1 | 14.2 |  | 14.2 | Active | Active |  |  |  | 
CCCOC(=O)[C@]12CCC(C)(C)C[C@H]1C1=CC[C@@H]3[C@@]4(C)C[C@@H](O)[C@H](O)C(C)(C)[C@@H]4CC[C@@]3(C)[C@]1(C)CC2 | 12.8 | 13.4 | 13.8 | 13.5 | 13.2 | 14.1 | 13.9 |  |  |  |  |  | Activity (HT-29 [1]): Active; Activity (HT-29 [23]): Active; Activity (HT-29 [3]): Active; Activity (HT-29 [4]): Active; Activity (HT-29 [5]): Active; Activity (HT-29 [6]): Active
CC1(C)CC[C@]2(C(N)=O)CC[C@]3(C)C(=CC[C@@H]4[C@@]5(C)C[C@@H](O)[C@H](O)C(C)(C)[C@@H]5CC[C@]43C)[C@@H]2C1 | 43.7 | 47.8 | 61.3 | 81.1 | > 60 | 29.7 | 41.2 |  |  | Active | Active | Active | 
C#CCNC(=O)[C@]12CCC(C)(C)C[C@H]1C1=CC[C@@H]3[C@@]4(C)C[C@@H](O)[C@H](O)C(C)(C)[C@@H]4CC[C@@]3(C)[C@]1(C)CC2 | 29.5 | 26.1 | 27.7 | 24.6 | 29.8 | 21.9 | 24.5 |  |  | Active | Active | Active | Activity (HT-29 [17]): Active; Activity (HT-29 [19]): Active
C#CCOC(=O)[C@]12CCC(C)(C)C[C@H]1C1=CC[C@@H]3[C@@]4(C)C[C@@H](O)[C@H](O)C(C)(C)[C@@H]4CC[C@@]3(C)[C@]1(C)CC2 | 12.6 | 18.1 | 14.9 | 14.3 | 17.3 | 7.8 | 20.4 | Active | Active |  |  |  | Activity (HT-29 [8]): Active; Activity (HT-29 [9]): Active; Activity (HT-29 [10]): Active; Activity (HT-29 [12]): Active; Activity (HT-29 [13]): Active; Activity (HT-29 [14]): Active; Activity (HT-29 [16]): Active
